Our source for the inhibition values is PubChem BioAssay AID1217 (Sanford-Burnham Center for Chemical Genomics, 2008).

Hit rate of the full screen: of about 190,000 compounds, about 1,300 (0.68%) were called active. This excerpt belongs to a sample that is enriched for actives. Unmarked numbers belong to inactive results.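 The calls were made as follows: active = primary screen inhibition at 20 µM above a set limit (cut at about 50% in these data); inactive = the rest.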

The test system of the test is diaphorase (Clostridium kluyveri). The test is described as follows: diaphorase inhibitors and chemical oxidizers, primary screen, counter-screen for diaphorase-coupled primary assays, biochemical, uHTS, resorufin fluorescence (AID 1217).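 Also: plate controls were DMSO with full reaction for no effect and wells lacking NADH for full effect.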 The note with it: diaphorase resazurin-to-resorufin fluorescence, NADH, 16 min; at 20 µM; stronger effect = higher value; bacterial (C. kluyveri) enzyme, not human. An outline of the steps: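 controls = No-NADH positive control and DMSO neutral control | system = Clostridium kluyveri diaphorase enzyme | timing = reaction incubation of 16 min at room temperature | signal = resorufin fluorescence 544/590 nm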
As to `CC(/C=N/NC(=O)c1ccncc1)=C\c1ccco1`, the inhibition (as a rule, the relative decrease from the control value, in per cent) was 5.5%.

As to `CCN(CC)c1ccc(C(=O)N/N=C/c2ccc(N3CCOCC3)cc2)cc1`, the inhibition was 14.2%.

As for `CCOc1ccc(CN2CCCN(C)CC2)cc1`, the inhibition is 76.8% (active).

With `COc1ccc(C[C@H]2CN3C(=NC[C@H]3C)N2CCNC(=O)CCC2CCCCC2)cc1`, the inhibition is 0.9%.

In the case of `O=C(Nc1cc(N2CCOCC2)ncn1)NC1(C(F)(F)F)Oc2ccc(Cl)cc2O1` (stereo not given), the inhibition is 62.6% (active).

Take `OCCC1CN(Cc2cccc(OC3CCCC3)c2)CCN1Cc1ccsc1` (stereo not given): the inhibition was 8.6%.

For `C(=N/Nc1cc(N2CCOCC2)nc(N2CCOCC2)n1)/c1ccccc1`, the inhibition is 65.9% (active).

Consider `Cc1nccn1CC(=O)N/N=C/c1ccc(O)c(O)c1`, for which the inhibition was 50.4% (active).

`NC(=O)Cc1ccc2sc(-c3ccccc3)nc2c1`: the inhibition was 12.5%.

For `CCOc1ccc(-n2c(O)c(/C=N/Nc3nnc(C)c(=O)[nH]3)c3ccccc3c2=O)cc1`, the inhibition is 89.8% (active).

In the case of `N/C(=N\OC(=O)Cc1ccccc1[N+](=O)[O-])c1ccc(Br)cc1`, the inhibition was 23.2%.

For `COc1ccc(CNC(=O)CN(Cc2ccc(Cl)cc2)S(C)(=O)=O)cc1`, the inhibition was 12.3%.

Take `O=C(OCC(=O)N1CCOCC1)c1ccc(N2CCOCC2)c([N+](=O)[O-])c1`: the inhibition was 3.6%.

For the molecule `Cc1ccc2[nH]c(=O)c(CN3CCCCC3)c(-c3ccccc3)c2c1`, the inhibition was 68.3% (active).

With `CCn1c(O)c(N=NC(=O)c2cccc(S(=O)(=O)N3CCCCC3)c2)c2ccccc21`, the inhibition is 29.2%.

For the molecule `COc1ccc(S(=O)(=O)Nc2ccc(O)c(Sc3nc4ccccc4s3)c2)cc1`, the inhibition was 24.7%.

In the case of `Cc1cccc(C2c3[nH]c4ccccc4c3CCN2C(=O)c2cc(-c3cccn3C)n[nH]2)n1` (stereo not given), the inhibition is 37%.

With `COc1ccc(-c2cc(C3CCN(c4ncccc4[N+](=O)[O-])CC3)[nH]n2)cc1`, the inhibition was 52.2% (active).

For `CC(=O)c1c(-c2ccccc2)c2ccccc2[nH]c1=O`, the inhibition is 17.9%.

Regarding `Cn1cnnc1SCc1nnc(-c2ccccc2Br)o1`, the inhibition was 4.8%.

As for `O=C(O)c1cccc(S(=O)(=O)Nc2ccc(O)cc2Sc2nc3ccccc3s2)c1`, the inhibition is 7.5%.

For `Cc1cc(C)cc(NC(=O)Cn2cnc3c(nnn3Cc3ccc(F)cc3)c2=O)c1`, the inhibition is 1.8%.

For the molecule `Cn1c2ccccc2c(=O)c2c(O)cccc21`, the inhibition was -1%.

For `CC(C)CC(=O)NC(=S)NNC(=O)c1cccc([N+](=O)[O-])c1`, the inhibition is 58.7% (active).

Regarding `COc1ccc(C(=O)N/N=c2\oc3ccccc3cc2C(N)=O)cc1`, the inhibition is 75.5% (active).

Take `O=C(NNC(=O)C1CCN(c2ncccn2)CC1)c1ccccc1`: the inhibition is -1.9%.

Consider `CCOc1ccc2[nH]c(=O)c(C(c3nnnn3CCOC)N3CCOCC3)cc2c1` (stereo not given), for which the inhibition is 5.8%.

Regarding `COc1ccc(OC)c(C(c2nnnn2C(C)(C)C)N2CCc3ccccc3C2)c1` (stereo not given), the inhibition is 29.8%.

`Oc1ccccc1/C=N/n1c(-c2cccs2)n[nH]c1=S`: the inhibition is 35.3%.

Regarding `COc1ccc(Nc2nc(N)nc(CSC(=S)N3CCC(C)CC3)n2)cc1`, the inhibition is 28.1%.

Regarding `Cc1cccc(C(=O)NNC(=O)c2cccc([N+](=O)[O-])c2)c1`, the inhibition was 10.9%.

As to `Cc1cc(-c2csc(N)n2)c(C)n1-c1ccccc1`, the inhibition was 19.9%.

Regarding `Cc1cc2c(cc1C)[n+](C)cn2CC(O)COCC1CC=CCC1` (stereo not given), the inhibition was 1.5%.

`Oc1c(CN2CCN(c3ccc(F)cc3)CC2)cc(Cl)c2cccnc12`: the inhibition is 14.9%.

`CC(Sc1nc2c([nH]c3ccccc32)c(=O)n1C)c1ccccc1` (stereo not given): the inhibition was 2.9%.

As to `O=C(OCc1cc(Cl)ccc1OC(F)F)c1cccnc1`, the inhibition was 10.6%.

As to `C=CCOc1c(CNn2cn[nH]c2=S)cccc1OC`, the inhibition is 39.3%.

As for `Cc1c(CN2CCCC(C(=O)c3cccc(Cl)c3)C2)c(=O)n(-c2ccccc2)n1C` (stereo not given), the inhibition was 15.1%.

As for `COC(=O)c1ccc(CSc2nc3ccccc3c(=O)n2-c2cccc(OC)c2)o1`, the inhibition was 39.9%.

Consider `O=C(CN1CCOCC1)Nc1c(-c2ccccc2)c2cc(Br)ccc2[nH]c1=O`, for which the inhibition was 12.8%.

Turning to `Cn1c(SCC(=O)N2CCCc3ccccc32)nc2ccccc2c1=O`, the inhibition was 5.1%.

Consider `CCOc1ccc(-n2c(O)c(/C=N/c3ccnn3Cc3ccncc3)c3ccccc3c2=O)cc1`, for which the inhibition was -12.9%.

For the molecule `O=C(COC(=O)c1ccccc1SCC(=O)NC1CCCCC1)NC1CCCCC1`, the inhibition was 3.2%.

On to `O=C(CSc1ncn[nH]1)Nc1ccnc2ccccc12`, for which the inhibition was -2.2%.

Consider `CN(Cc1ccccc1)C(=O)COC(=O)c1ccccc1Nc1ccccc1`, for which the inhibition is 28.3%.

On to `Cc1cc(C)c2c(-n3cccc3)c(NC(=O)OCc3ccccc3)sc2n1`, for which the inhibition was 18.4%.

As for `Cc1cc(=O)[nH]c(=S)[nH]1`, the inhibition is 5.9%.

As to `COc1ccc(S(=O)(=O)Nc2cccnc2)c(Cl)c1Cl`, the inhibition is 77.2% (active).

Turning to `O=C(CSc1nnc(-c2cccnc2)n1Cc1ccco1)c1ccc(Cl)cc1`, the inhibition is 16.4%.

Take `CC(=O)Nc1ccc(NC(=O)c2sc3nc4c(c(-c5ccc(C)cc5)c3c2N)CCC4)cc1`: the inhibition is 51.1% (active).

As for `CCSC1=NCCN1S(=O)(=O)c1ccc(F)cc1`, the inhibition was -9.8%.

On to `CCN(CC)c1ccc2cc(C(=O)O)c(=O)oc2c1`, for which the inhibition was 11.2%.

For `C=CCN1C(=O)C(O)(CC(=O)c2ccc(Cl)cc2)c2ccccc21` (stereo not given), the inhibition was 20%.

In the case of `COc1cccc(CC2(CO)CCCN(Cc3nc(-c4cccs4)oc3C)C2)c1` (stereo not given), the inhibition is 17.2%.

As to `Clc1ccccc1CSc1nnc(-c2ccco2)c(-c2ccco2)n1`, the inhibition was 46.2%.

On to `COc1ccc(NC(=S)NCCN2CCC(C)CC2)cc1`, for which the inhibition was -1.3%.

In the case of `O=C(/C=C/c1ccc(F)cc1)NCCNC(=O)/C=C/c1ccc(F)cc1`, the inhibition was 3.6%.

For the molecule `O=C(CSc1nc2ccccc2[nH]1)Nc1nc(-c2ccccc2)c(-c2ccccc2)o1`, the inhibition was 12.3%.

As for `Cc1nn(-c2ccccc2)c(C)c1C(=O)OCC(=O)NC(=O)NC1CCCCC1`, the inhibition is 57.3% (active).

For `S=C(NCC1CCCO1)N1CCN(c2ccc(Cl)c(Cl)c2)CC1` (stereo not given), the inhibition was 21.1%.

For the molecule `CCCCCCCNc1nc(Cl)nc(NCCO)n1`, the inhibition was -16.1%.

For the molecule `COc1ccc(-c2csc(Nc3ccccn3)n2)cc1`, the inhibition was 10.1%.

For `COC(=O)c1ccc(OCC(=O)NC(C)(C)C)cc1`, the inhibition was -15.5%.

In the case of `Cc1ccc(SCC(=O)c2sc(-c3ccccc3)nc2C)cc1`, the inhibition was 20.1%.

With `CC1=C/C(=N\OS(=O)(=O)c2ccccc2)C=CC1=O`, the inhibition was 71.4% (active).

Turning to `COC(=O)C1CCN(C(=O)c2cc(=O)[nH]c3ccccc23)CC1`, the inhibition is 6.4%.

Take `COCCN(CCOC)S(=O)(=O)c1ccc(/C(O)=C(\C#N)c2nc3ccccc3[nH]2)cc1`: the inhibition was 5.6%.

Regarding `Cc1cc(C)cc(OCc2nnc(SCC(=O)Nc3ccccc3)o2)c1`, the inhibition is 8.2%.

In the case of `O=C(Cn1nnc(-c2ccccc2)n1)NCc1ccc2c(c1)OCO2`, the inhibition was -5.8%.

As to `O=C(COC(=O)/C=C/c1cccc(Cl)c1)NCCc1ccccc1`, the inhibition was 8%.

Turning to `c1ccc(C2=Nc3cccc4cccc(c34)N2)cc1`, the inhibition was 27%.

For `O=C(CN1C(=O)c2cccc3cccc1c23)Nc1ccccc1`, the inhibition was -6.4%.

Take `Cc1nn(C)c(Oc2ccccc2)c1[N+](=O)[O-]`: the inhibition was 13.6%.

Consider `CC(=O)Nc1ccc(S(=O)(=O)N(CCc2ccccc2)CC(=O)N/N=C/c2ccc(C(=O)O)cc2)cc1`, for which the inhibition was 0.3%.

Turning to `CCCCCC(=O)NC(=S)NNC(=O)c1ccc([N+](=O)[O-])cc1`, the inhibition is 54.7% (active).

As for `CCOC(=O)C1CCN(C(=O)C2(NC(=O)Nc3cccc(F)c3)CCCCC2)CC1`, the inhibition is -16.4%.

Regarding `COc1ccc(C(=O)NC(=S)NNC(=O)c2c(-c3ccccc3)noc2C)cc1`, the inhibition is 38.4%.

On to `CC(C)(C)NC(=O)COc1ccc(CNc2ccc3[nH]c(=O)[nH]c3c2)cc1`, for which the inhibition was 54.2% (active).

Turning to `CCn1c(=O)cc(O)c2ccccc21`, the inhibition was 8.6%.

As to `COc1ccc(C(=O)NC(=S)NNC(=O)CCc2ccccc2)cc1`, the inhibition was 54% (active).

With `O=C(C1CCN(S(=O)(=O)c2ccc(Br)s2)CC1)N1CCN(C2CCCCC2)CC1`, the inhibition is 18.2%.

For the molecule `N#CC1=C(N)Oc2[nH]c(=S)[nH]c(=O)c2C12C(=O)Nc1ccccc12` (stereo not given), the inhibition is 25.5%.

For the molecule `COc1cccc(NC(=S)N(Cc2ccc(C)cc2)Cc2ccccn2)c1`, the inhibition was 3.1%.

For `Cc1cc(C)c2c(n1)sc1c(=O)n(-c3ccccc3)c(=O)[nH]c12`, the inhibition was 59.3% (active).

Take `Cc1c(Cl)cccc1NC(=O)CSc1ccc(-c2cccnc2)nn1`: the inhibition is -1.3%.

In the case of `O=[N+]([O-])c1cccc(-c2nnc3c4ccccc4c4ccccc4n23)c1`, the inhibition was 3.7%.

For `CCN(CC)C(=O)Cn1cc(S(=O)(=O)CC(=O)NCc2ccc3c(c2)OCO3)c2ccccc21`, the inhibition was 10.1%.

`CCOc1cccc(C(=O)Nc2cccnc2)c1`: the inhibition is -6.7%.

Turning to `COc1ccc(OC)c2[nH]c(=O)c(CCNC(=O)C(=O)c3c[nH]c4ccccc34)cc12`, the inhibition is 66.1% (active).

`CCCn1c(C)cc(C(=O)COC(=O)c2c(C)nn(-c3ccccc3)c2C)c1C`: the inhibition is 18.9%.

With `CCCc1[nH]nc2c1C(c1c(C)nn(-c3ccccc3)c1Cl)C(C#N)=C(N)O2` (stereo not given), the inhibition was 26.8%.

Regarding `COc1ccc(NC(=O)Nc2ccc3nc(C)c(C)nc3c2)cc1`, the inhibition is 13.6%.

As for `COc1cc2c(cc1OC)C(=O)NCC(C)(C)O2`, the inhibition was -1.5%.

Turning to `O=[N+]([O-])c1c(NCCO)cc(Sc2nc3ccccc3s2)c2nonc12`, the inhibition was 58% (active).

As to `CC(C)N1CCC(N2CCN(Cc3cccnc3)CC2CCO)CC1` (stereo not given), the inhibition was -0.8%.

On to `CCN(CC)S(=O)(=O)c1cccc(-c2n[nH]c(=S)n2/N=C/c2ccc(C(=O)OC)cc2)c1`, for which the inhibition is 66.5% (active).

Turning to `COc1cccc(C(=O)Oc2cc(C)[nH]c(=O)c2[N+](=O)[O-])c1`, the inhibition is 15.4%.

Turning to `CC(C)c1ccc(/C=C/C(=O)NNC(=O)c2cccnc2)cc1`, the inhibition is 6.9%.

As to `CCOC(=O)N1CCN(C(c2cccnc2)c2ccc3cccnc3c2O)CC1` (stereo not given), the inhibition is 48.3%.

Turning to `O=C(CSc1nnc(-c2cccnc2)n1Cc1ccco1)c1ccc(Cl)c(Cl)c1`, the inhibition is 4%.
